Series [1] deals with T1, Phosphatidylinositol 4,5-bisphosphate 3-kinase catalytic subunit delta isoform (Homo sapiens, UniProt O00329).
T1 sequence (O00329 whole entry): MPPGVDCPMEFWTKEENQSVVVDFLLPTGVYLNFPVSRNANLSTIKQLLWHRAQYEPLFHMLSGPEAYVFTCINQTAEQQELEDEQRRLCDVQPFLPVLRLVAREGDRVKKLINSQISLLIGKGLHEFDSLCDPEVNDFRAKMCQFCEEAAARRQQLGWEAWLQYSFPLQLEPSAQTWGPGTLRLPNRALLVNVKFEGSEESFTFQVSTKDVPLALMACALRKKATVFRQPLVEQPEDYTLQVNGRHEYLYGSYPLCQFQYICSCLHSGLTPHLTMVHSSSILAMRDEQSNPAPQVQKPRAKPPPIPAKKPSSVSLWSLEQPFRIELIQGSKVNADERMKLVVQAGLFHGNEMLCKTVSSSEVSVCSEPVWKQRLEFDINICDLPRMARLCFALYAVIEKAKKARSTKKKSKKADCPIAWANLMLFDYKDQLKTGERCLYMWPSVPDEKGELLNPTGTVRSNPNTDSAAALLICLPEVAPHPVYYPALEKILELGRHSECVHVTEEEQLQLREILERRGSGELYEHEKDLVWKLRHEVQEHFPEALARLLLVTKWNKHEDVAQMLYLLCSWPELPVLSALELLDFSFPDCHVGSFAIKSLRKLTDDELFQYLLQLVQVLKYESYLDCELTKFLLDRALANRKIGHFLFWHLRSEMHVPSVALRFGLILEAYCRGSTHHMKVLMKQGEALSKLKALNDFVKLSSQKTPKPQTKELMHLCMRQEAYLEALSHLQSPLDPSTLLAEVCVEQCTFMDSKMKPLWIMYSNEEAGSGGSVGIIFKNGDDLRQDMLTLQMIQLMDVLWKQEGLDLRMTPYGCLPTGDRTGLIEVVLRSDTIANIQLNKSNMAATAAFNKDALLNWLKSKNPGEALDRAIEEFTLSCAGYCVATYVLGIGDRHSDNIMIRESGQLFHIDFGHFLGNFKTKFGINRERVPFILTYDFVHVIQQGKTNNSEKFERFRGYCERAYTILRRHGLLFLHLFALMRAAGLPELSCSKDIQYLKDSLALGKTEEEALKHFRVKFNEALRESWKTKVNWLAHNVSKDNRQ
The series can be described thus: Inhibition of PI3Kdelta (unknown origin) using diC8 PIP2 as substrate after 120 mins by ADP-glo assay. In a few lines:
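Delta isoform reacted 120 min in glycine-NaOH pH 8.5 buffer (50 mM KCl, 2.5 mM MgCl2, 1 mM DTT, 0.05% CHAPS) with 0.01 mM ATP and 0.05 mM diC8 PIP2; ADP formed detected by ADP-Glo (40 min) plus detection buffer (40 min) luminescence. Dundee profiling centre.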

Series [2] addresses T2, Phosphatidylinositol 4,5-bisphosphate 3-kinase catalytic subunit beta isoform (Homo sapiens, UniProt P42338). The series can be described thus: Inhibition of PI3Kbeta (unknown origin) using diC8 PIP2 as substrate after 60 mins by ADP-glo assay. (ADP-Glo turns the ADP formed in a reaction into a luminescent signal.)
Series [3] is described as follows: Cytotoxicity against human A375 cells assessed as cell growth inhibition after 48 hrs by MTT assay. Format: functional. To be noted: A-375, 48 h. A digest of the protocol: (§1)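 MTT assay: 3 × 10^3 cells/well seeded, compounds added after 24 h at final […], 48 h exposure. MTT (2.5 mg/mL in PBS) added, formazan dissolved in DMSO, absorbance 570 nm. Viability as % of untreated; three independent experiments, mean ± SD.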
A general note: Tetrazolium dyes change colour on reduction, which living cells bring about.

For series [4], the target named is T3, Phosphatidylinositol 4,5-bisphosphate 3-kinase catalytic subunit gamma isoform (Homo sapiens, UniProt P48736). Description: Inhibition of PI3Kgamma (unknown origin) using diC8 PIP2 as substrate after 75 mins by ADP-glo assay.
T3 sequence (P48736 whole entry, canonical isoform): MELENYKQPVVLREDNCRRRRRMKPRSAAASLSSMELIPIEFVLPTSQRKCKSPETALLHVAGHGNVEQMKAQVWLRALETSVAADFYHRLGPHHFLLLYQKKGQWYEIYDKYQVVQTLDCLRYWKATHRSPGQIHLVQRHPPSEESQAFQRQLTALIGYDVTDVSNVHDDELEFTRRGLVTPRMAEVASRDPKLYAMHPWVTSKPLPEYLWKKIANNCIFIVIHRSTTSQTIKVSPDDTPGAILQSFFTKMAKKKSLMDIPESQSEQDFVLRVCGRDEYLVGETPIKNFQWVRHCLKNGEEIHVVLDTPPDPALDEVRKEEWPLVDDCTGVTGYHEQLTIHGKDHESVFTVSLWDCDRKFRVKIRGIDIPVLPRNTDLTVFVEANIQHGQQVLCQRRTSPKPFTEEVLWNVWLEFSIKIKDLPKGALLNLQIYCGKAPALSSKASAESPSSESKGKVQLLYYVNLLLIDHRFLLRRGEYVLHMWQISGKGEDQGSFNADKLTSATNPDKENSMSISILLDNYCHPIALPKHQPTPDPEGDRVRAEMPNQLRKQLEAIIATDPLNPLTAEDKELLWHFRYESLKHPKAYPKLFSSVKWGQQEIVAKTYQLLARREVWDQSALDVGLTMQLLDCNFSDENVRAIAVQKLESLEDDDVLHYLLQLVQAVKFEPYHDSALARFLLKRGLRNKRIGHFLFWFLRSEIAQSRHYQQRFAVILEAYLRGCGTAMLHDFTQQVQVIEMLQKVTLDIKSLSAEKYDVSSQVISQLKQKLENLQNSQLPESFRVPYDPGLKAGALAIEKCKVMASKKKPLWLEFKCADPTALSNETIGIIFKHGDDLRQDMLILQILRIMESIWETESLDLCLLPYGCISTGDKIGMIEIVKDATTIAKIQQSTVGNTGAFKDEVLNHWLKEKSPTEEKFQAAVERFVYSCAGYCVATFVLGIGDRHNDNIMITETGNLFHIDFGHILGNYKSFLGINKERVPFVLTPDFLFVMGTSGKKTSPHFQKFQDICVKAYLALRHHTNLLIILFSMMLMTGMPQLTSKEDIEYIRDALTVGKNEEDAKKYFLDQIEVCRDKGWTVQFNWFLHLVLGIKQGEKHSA
Series [5] has as its target T4, Phosphatidylinositol 4,5-bisphosphate 3-kinase catalytic subunit alpha isoform (Homo sapiens, UniProt P42336). Description: Inhibition of PI3Kalpha (unknown origin) using diC8 PIP2 as substrate after 80 mins by ADP-glo assay.
The nature of series [6]: Cytotoxicity against human MCF7 cells assessed as cell growth inhibition after 48 hrs by MTT assay. To be noted: MCF7, 48 h. Format: functional. In a few lines: as §1
Series [7] can be described thus: Cytotoxicity against human PANC1 cells assessed as cell growth inhibition after 48 hrs by MTT assay. Format: functional. Particulars: PANC-1, 48 h. A digest of the protocol:
as §1

Series [8] is described as follows: Cytotoxicity against human PC3 cells assessed as cell growth inhibition after 48 hrs by MTT assay. Format: functional. Particulars: PC-3, 48 h. A digest of the protocol:
as §1

Series [9] is described as follows: Cytotoxicity against human HL60 cells assessed as cell growth inhibition after 48 hrs by MTT assay. Format: functional. To be noted: HL-60, 48 h. A digest of the protocol:
as §1

The nature of series [10]: Anticancer activity against Swiss mouse EAC cells implanted in Swiss mouse assessed as tumor growth inhibition at 20 mg/kg, ip administered for 1 to 9 days measured on day 12 relative to control. Format: functional. Particulars: Ehrlich, read-out: TGI. In a few lines:
(§2)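 1×10^7 EAC cells injected intraperitoneally into Swiss mice on day 0. Mice randomized next day: treated groups n=7, saline control n=10 (0.2 ml i.p.). Dosing i.p. days 1–9. Sacrifice on day 12; ascitic fluid collected from the peritoneal cavity. % tumor growth inhibition from total tumor cell count versus control. Body weight and mortality tracked.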

Series [11] has as its system Mus musculus. Description: Toxicity in Swiss mouse implanted with Swiss mouse EAT cells assessed as body weight at 22 mg/kg, ip administered for 1 to 9 days measured on day 5 (reference value: 22.6 g). Format: organism-based. To be noted: in vivo. A digest of the protocol:
(§3)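 EAC cells harvested from 8–10-day ascitic Swiss mice; 1×10^7 cells injected intramuscularly into right thigh of Swiss male mice on day 0. Randomized next day: treated n=7, saline control n=10 (0.2 ml i.p.). Dosing i.p. days 1–9. […] Body weight and mortality tracked.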

Series [12] has as its system Mus musculus. Description: Toxicity in Swiss mouse implanted with Swiss mouse EAC cells assessed as body weight at 20 mg/kg, ip administered for 1 to 9 days measured on day 5 (reference value: 26.2 g). Format: organism-based, Ehrlich. Particulars: in vivo. A digest of the protocol: as §2
The subject of series [13] is Mus musculus. Description: Toxicity in Swiss mouse implanted with Swiss mouse EAC cells assessed as body weight at 20 mg/kg, ip administered for 1 to 9 days measured on day 12 (reference value: 28.4 g). Format: organism-based, Ehrlich. Particulars: in vivo. A digest of the protocol: as §2
For series [14], the system named is Mus musculus. Description: Toxicity in Swiss mouse implanted with Swiss mouse EAC cells assessed as body weight at 20 mg/kg, ip administered for 1 to 9 days measured on day 1 (reference value: 22.8 g). Format: organism-based, Ehrlich. To be noted: in vivo. In a few lines:
as §2

A short description of series [15]: Anticancer activity against Swiss mouse EAT cells implanted in Swiss mouse assessed as tumor growth inhibition at 22 mg/kg, ip administered for 1 to 9 days measured on day 13 relative to control. To be noted: read-out: TGI. Format: functional.
For series [16], the system named is Mus musculus. The series can be described thus: Toxicity in Swiss mouse implanted with Swiss mouse EAT cells assessed as body weight at 22 mg/kg, ip administered for 1 to 9 days measured on day 9 (reference value: 22.8 g). Format: organism-based. To be noted: in vivo. A digest of the protocol: as §3
Series [17] relates to Mus musculus. The series can be described thus: Toxicity in Swiss mouse implanted with Swiss mouse EAT cells assessed as body weight at 22 mg/kg, ip administered for 1 to 9 days measured on day 13 (reference value: 24.1 g). Format: organism-based. To be noted: in vivo. A digest of the protocol: as §3
The subject of series [18] is Mus musculus. The series can be described thus: Toxicity in Swiss mouse implanted with Swiss mouse EAC cells assessed as mortality at 20 mg/kg, ip administered for 1 to 9 days measured on day 12. Format: organism-based, Ehrlich. To be noted: in vivo. A digest of the protocol:
as §2

Series [19] relates to Mus musculus. Description: Toxicity in Swiss mouse implanted with Swiss mouse EAC cells assessed as body weight at 20 mg/kg, ip administered for 1 to 9 days measured on day 9 (reference value: 27.7 g). Format: organism-based, Ehrlich. Particulars: in vivo. A digest of the protocol: as §2
For series [20], the system named is Mus musculus. The series can be described thus: Toxicity in Swiss mouse implanted with Swiss mouse EAT cells assessed as body weight at 22 mg/kg, ip administered for 1 to 9 days measured on day 1 (reference value: 21.6 g). Format: organism-based. To be noted: in vivo. In a few lines: as §3
Series [21] has as its system Mus musculus. Description: Toxicity in Swiss mouse implanted with Swiss mouse EAT cells assessed as mortality at 22 mg/kg, ip administered for 1 to 9 days measured on day 9 and 13. To be noted: in vivo. Format: organism-based. A digest of the protocol:
as §3

The species named for series [22] is Homo sapiens. Description: Selectivity ratio of IC50 for PI3Kgamma (unknown origin) to IC50 for PI3Kalpha (unknown origin).
For series [23], the target named is T4, Phosphatidylinositol 4,5-bisphosphate 3-kinase catalytic subunit alpha isoform. Description: Inhibition of PI3Kalpha (unknown origin) using diC8 PIP2 as substrate at 0.5 uM after 80 mins by ADP-glo assay.
The species entered for series [24] is Homo sapiens. The series can be described thus: Selectivity ratio of IC50 for PI3Kdelta (unknown origin) to IC50 for PI3Kalpha (unknown origin).
The species entered for series [25] is Homo sapiens. Description: Selectivity ratio of IC50 for PI3Kbeta (unknown origin) to IC50 for PI3Kalpha (unknown origin).
Series [26] addresses T2, Phosphatidylinositol 4,5-bisphosphate 3-kinase catalytic subunit beta isoform. The series can be described thus: Inhibition of PI3Kbeta (unknown origin).
The target in series [27] is T3, Phosphatidylinositol 4,5-bisphosphate 3-kinase catalytic subunit gamma isoform.
Series [28] deals with T4, Phosphatidylinositol 4,5-bisphosphate 3-kinase catalytic subunit alpha isoform. The series can be described thus: Inhibition of PI3Kalpha (unknown origin). In a few lines: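 Run by a kinase profiling service. Reaction 80 min. ADP-Glo reagent added for 40 min, then kinase detection buffer for 40 min. Luminescence read.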
Series [29] deals with T1, Phosphatidylinositol 4,5-bisphosphate 3-kinase catalytic subunit delta isoform. Description: Inhibition of PI3Kdelta (unknown origin). In a few lines:
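Substrate was 0.05 mM diC8 PIP2 with 0.01 mM ATP, and the kinase reaction ran 120 min. ADP produced was read by ADP-Glo luminescence: 40 min with ADP-Glo reagent, then 40 min with detection buffer.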

Bounds are passed on as bounds.

Broadly, the IC50 is the concentration at which inhibition is half-maximal. A higher IC50 goes with weaker potency in that assay. As usually defined, the GI50 is the concentration that inhibits growth by half. A word on the inhibition: it is the share of the control response that was lost under treatment. Low readings indicate a weak effect, high ones a strong effect.

T2 sequence (P42338 whole entry, canonical isoform): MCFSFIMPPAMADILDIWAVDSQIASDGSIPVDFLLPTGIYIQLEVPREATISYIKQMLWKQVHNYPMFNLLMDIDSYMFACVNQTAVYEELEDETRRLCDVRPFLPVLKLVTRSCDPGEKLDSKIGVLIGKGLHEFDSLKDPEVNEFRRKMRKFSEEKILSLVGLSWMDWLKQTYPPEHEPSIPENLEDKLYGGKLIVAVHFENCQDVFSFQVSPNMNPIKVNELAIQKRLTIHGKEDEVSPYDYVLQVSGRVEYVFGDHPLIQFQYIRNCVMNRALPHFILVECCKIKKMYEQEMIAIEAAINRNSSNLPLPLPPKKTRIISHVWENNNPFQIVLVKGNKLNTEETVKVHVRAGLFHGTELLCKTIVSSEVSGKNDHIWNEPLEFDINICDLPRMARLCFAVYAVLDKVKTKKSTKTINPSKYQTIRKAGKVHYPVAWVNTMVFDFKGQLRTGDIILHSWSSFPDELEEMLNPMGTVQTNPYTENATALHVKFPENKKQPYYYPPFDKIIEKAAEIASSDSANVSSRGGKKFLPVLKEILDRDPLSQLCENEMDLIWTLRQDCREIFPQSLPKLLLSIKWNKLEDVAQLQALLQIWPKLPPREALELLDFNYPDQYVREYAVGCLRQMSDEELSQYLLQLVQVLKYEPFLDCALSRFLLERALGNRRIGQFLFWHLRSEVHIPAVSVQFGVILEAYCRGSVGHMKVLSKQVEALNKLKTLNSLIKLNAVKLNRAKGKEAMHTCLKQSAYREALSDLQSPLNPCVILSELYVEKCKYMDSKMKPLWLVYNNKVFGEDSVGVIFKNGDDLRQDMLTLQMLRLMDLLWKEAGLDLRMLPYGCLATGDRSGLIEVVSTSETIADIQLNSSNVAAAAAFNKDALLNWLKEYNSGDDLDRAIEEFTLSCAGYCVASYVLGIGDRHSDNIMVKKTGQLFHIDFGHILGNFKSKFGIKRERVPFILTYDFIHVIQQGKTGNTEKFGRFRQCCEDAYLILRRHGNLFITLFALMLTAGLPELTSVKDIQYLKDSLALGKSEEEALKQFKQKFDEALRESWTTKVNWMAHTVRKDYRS
T4 sequence (P42336 whole entry, canonical isoform): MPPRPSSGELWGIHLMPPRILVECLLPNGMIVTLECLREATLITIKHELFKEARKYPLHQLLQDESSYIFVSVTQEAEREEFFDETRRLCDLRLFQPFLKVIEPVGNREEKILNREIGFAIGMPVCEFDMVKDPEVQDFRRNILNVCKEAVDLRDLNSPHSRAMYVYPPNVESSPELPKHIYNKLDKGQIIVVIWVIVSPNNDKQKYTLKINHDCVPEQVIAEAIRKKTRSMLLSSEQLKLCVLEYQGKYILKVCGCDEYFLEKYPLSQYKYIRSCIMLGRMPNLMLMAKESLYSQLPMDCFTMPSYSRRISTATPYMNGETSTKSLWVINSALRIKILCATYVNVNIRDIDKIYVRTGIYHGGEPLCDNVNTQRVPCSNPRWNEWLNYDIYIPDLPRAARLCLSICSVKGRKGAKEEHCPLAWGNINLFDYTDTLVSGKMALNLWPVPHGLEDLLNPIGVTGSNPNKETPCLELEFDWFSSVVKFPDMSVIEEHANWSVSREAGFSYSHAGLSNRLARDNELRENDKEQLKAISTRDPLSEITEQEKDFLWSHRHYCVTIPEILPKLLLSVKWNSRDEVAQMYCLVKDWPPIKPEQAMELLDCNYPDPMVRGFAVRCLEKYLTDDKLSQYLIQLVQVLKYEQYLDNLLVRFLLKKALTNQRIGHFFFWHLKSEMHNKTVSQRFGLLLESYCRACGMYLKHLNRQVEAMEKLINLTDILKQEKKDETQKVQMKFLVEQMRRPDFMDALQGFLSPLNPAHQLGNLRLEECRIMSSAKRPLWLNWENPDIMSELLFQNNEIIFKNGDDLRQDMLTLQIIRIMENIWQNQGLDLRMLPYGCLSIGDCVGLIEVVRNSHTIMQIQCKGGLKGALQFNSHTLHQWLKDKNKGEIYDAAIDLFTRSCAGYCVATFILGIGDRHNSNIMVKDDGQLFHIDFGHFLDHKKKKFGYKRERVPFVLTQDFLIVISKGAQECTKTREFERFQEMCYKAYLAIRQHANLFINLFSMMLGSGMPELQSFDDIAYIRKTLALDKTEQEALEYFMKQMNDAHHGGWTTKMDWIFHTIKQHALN

Regarding `COc1cc2ncnc(Nc3ccc(CC#N)cc3)c2cc1OC`, the IC50 in [1] is 55 µM; in series [2], 19 µM; in series [4] it was 40 µM; in [5] it was 47 µM. For the same compound, the GI50 in series [3] was determined as 19 µM; in [6], 40 µM; in [7], 55 µM; in [8], 34 µM; in series [9], 47 µM.

`O=c1[nH]cc(F)c(=O)[nH]1` [FLUOROURACIL]: the inhibition in vivo at 20 mg/kg in series [10] was found to be 96.9%. The Activity with Mus musculus [11] amounted to 20.85 g; in the series with Mus musculus [12], 22 g; in the series on Mus musculus [13], 20.42 g; with Mus musculus [14], 21.42 g; in the series on Mus musculus [16], 21 g; in the series with Mus musculus [17] it was 22.14 g. For the same compound, the Activity result in the series with Mus musculus [18] was “Non-Toxic”; with Mus musculus [19] it was 21.28 g; in the series with Mus musculus [20], 20.14 g; with Mus musculus [21] it was “Non-Toxic”. The inhibition in vivo at 22 mg/kg in series [15] came to 50%.

`N#CCc1ccc(Nc2ncnc3ccc(-c4ccccc4)cc23)cc1`: the concentration for half-maximal inhibition (IC50) is above 10 µM in [1], above 10 µM in [2], 6.95 µM in series [4] and 0.475 µM in series [5]. The Ratio IC50 in the series listed under Homo sapiens [22] is 14.6; in the series listed under Homo sapiens [24], above 21; in the series filed under Homo sapiens [25] it was above 21. In addition, the concentration for 50% growth inhibition (GI50) came to 38 µM in [3]; 14 µM in series [6]; 38 µM in series [7]; 26 µM in series [8]; 23 µM in series [9]. Besides, the inhibition in series [23] was found to be 36.8%.

In the case of `Nc1nc2cc(-c3ccc4ncc(C(=O)N5CCOCC5)n4c3)ccc2o1` [SERABELISIB], the IC50 turned out to be 4.5 µM in series [26], 1.9 µM in series [27], 0.015 µM in series [28] and 13.9 µM in series [29].

The values are drawn from ChEMBL document CHEMBL3868583, “6-Aryl substituted 4-(4-cyanomethyl) phenylamino quinazolines as a new class of isoform-selective PI3K-alpha inhibitors” (Eur J Med Chem, 2016).
